Data reported in ChEMBL document CHEMBL3228044, “Studies on antianaphylactic agents. 6. Synthesis of some metabolites of 6-ethyl-3-(1H-tetrazol-5-yl)chromone and their analogues” (1979).

Tests used:
Rattus norvegicus [1] = assay: Antianaphylactic activity in iv dosed male Sprague-Dawley rat assessed as inhibition of egg albumin/Bordetella pertussis-induced passive cutaneous anaphylaxis reaction; type: functional; conditions: read-out: ID50 (the source's name)
Summary of the method: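 Sera from rats sensitized with im egg albumin plus ip sterilized B. pertussis (collected day 12) were diluted fourfold and injected intradermally into dorsal skin of 8-week rats (~280 g). At 72 h, rats received iv egg albumin 5 mg plus Evans blue 10 mg. Drug in saline or PEG 400 was given iv immediately before challenge. Dye-leakage area (mm2) was read at 30 min. ID50 by least squares on log dose, with 95% confidence limits.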

Rattus norvegicus [2] = assay: Antianaphylactic activity in po dosed male Sprague-Dawley rat assessed as inhibition of egg albumin/Bordetella pertussis-induced passive cutaneous anaphylaxis reaction; type: functional; conditions: read-out: ID50 (the source's name)
Summary of the method: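 Homologous rat PCA used 72-h skin sensitization with fourfold-diluted anti-egg albumin serum, raised with B. pertussis adjuvant, in 8-week rats (~280 g). Drug was suspended in 3% gum arabic and given orally 5 min before iv challenge with egg albumin 5 mg plus Evans blue 10 mg. Dye-leakage area (mm2) was measured after 30 min. ID50 by least squares on log dose vs area, with 95% confidence limits.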

Structure (SMILES)	ED50 (Rattus norvegicus [1]) [mg/kg]	ED50 (Rattus norvegicus [2]) [mg/kg]
CCc1ccc2occ(-c3nnnn3[C@@H]3O[C@H](C(=O)[O-])[C@@H](O)[C@H](O)[C@H]3O)c(=O)c2c1.[Na+]	> 20	–
CCc1ccc2occ(-c3nnn[nH]3)c(=O)c2c1	0.25	5.9
CC(O)c1ccc2occ(-c3nnn[nH]3)c(=O)c2c1 (stereo not given)	0.56	13.4
CC(=O)c1ccc2occ(-c3nnn[nH]3)c(=O)c2c1	0.24	6.6
O=c1c(-c2nnn[nH]2)coc2ccc(CCO)cc12	0.21	> 20
O=c1c(-c2nnn[nH]2)coc2ccc(C(O)CO)cc12 (stereo not given)	0.57	> 20
CCc1ccc(O)c(C(=O)O)c1	> 20	–
O=C(O)Cc1ccc(O)c(C(=O)O)c1	> 20	–
CC(=O)OC(C)c1ccc2occ(-c3nnn[nH]3)c(=O)c2c1 (stereo not given)	–	> 20
CCC(O)c1ccc2occ(-c3nnn[nH]3)c(=O)c2c1 (stereo not given)	0.3	> 20
CCCC(O)c1ccc2occ(-c3nnn[nH]3)c(=O)c2c1 (stereo not given)	1.07	–
CC(C)(O)c1ccc2occ(-c3nnn[nH]3)c(=O)c2c1	1.13	–
CCC(=O)c1ccc2occ(-c3nnn[nH]3)c(=O)c2c1	0.29	–
O=Cc1ccc2occ(-c3nnn[nH]3)c(=O)c2c1	1.1	> 20
O=c1c(-c2nnn[nH]2)coc2ccc(CO)cc12	0.34	–
C=Cc1ccc2occ(-c3nnn[nH]3)c(=O)c2c1	0.49	–
O=C([O-])c1cc(=O)c2c(OCC(O)COc3cccc4oc(C(=O)[O-])cc(=O)c34)cccc2o1.[Na+].[Na+] [CROMOLYN SODIUM]	1.33	> 100
